Data set [1] is described as follows: melting temperature; fluorescence melt of hairpins on a sequencing array, two-state fit, raised by 9.35 °C to match UV melts. The conditions noted are these: sodium 0.088 M. An outline of the steps: (§1)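 With Cy3 and quencher oligos annealed, library hairpins on a sequenced MiSeq flow cell were imaged for Cy3 fluorescence in 50 mM Na-HEPES pH 8.0, 25 mM NaCl, in 2.5 °C steps up to 60 °C. Melting temperature and folding enthalpy were derived from bootstrapped two-state fits of signals normalised to pre-quench Cy3 and to control constructs. Four replicates were combined by inverse variance, with fitted temperatures raised by 9.35 °C to match UV melts.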

The nature of data set [2]: folding enthalpy; higher = less favourable; fluorescence melt of hairpins on a sequencing array, two-state fit. The conditions noted are these: sodium 0.088 M. An outline of the steps: as §1

As to GATCCGGACCCGGATC ((((((....)))))), the Tm in data set [1] is 61.1 °C. In addition, the folding enthalpy in data set [2] was -36.9 kcal/mol.
For GCCTACGAAAGTACTGGC ((((((....)))..))) the same measures were 40.2 °C and -24.4 kcal/mol.
Take TTATGGAAACATAA (((((....))))): the Tm in data set [1] was determined as 22.8 °C. Moreover, the folding enthalpy in data set [2] was -8.55 kcal/mol.
Taken in the same sequence, the figures for GCATCGCGAAAGCCCTGC (((..((....))..))) were 33 °C and -7.86 kcal/mol.
For AAACAGAAATGTTT (((((....))))) the same measures were 25.3 °C and -11.4 kcal/mol.
Taken in the same sequence, the figures for GCGCTAACGAAAGTTCGC (((..(((....)))))) were 45.4 °C and -21.8 kcal/mol.
With GATCTTCACGAAGATC ((((((....)))))), the Tm in data set [1] amounted to 49.2 °C. Also, the folding enthalpy in data set [2] was -40.1 kcal/mol.
For GATCTTGACAAAGATC ((((((....)))))), the Tm in data set [1] was determined as 52.7 °C. Besides, the folding enthalpy in data set [2] was -44 kcal/mol.
On to GTGTGAGGAAACTCGCAC (((.(((....))).))), for which, in data set [1], the Tm worked out at 54.3 °C. Further, in data set [2], the folding enthalpy was -47 kcal/mol.
As to GCGACCGAAAGGTCTCGC ((((((....)))..))), the Tm in data set [1] was 50.2 °C. In addition, the folding enthalpy in data set [2] was -14.6 kcal/mol.
For GCTCGCGAAAGCGGAAGC ((((((....)))..))) the same measures were 53.2 °C and -16.3 kcal/mol.
For GCGCAACGAAAGTTTCGC (((.(((....))).))) the same measures were 52.9 °C and -43 kcal/mol.
Consider GTTCGTGGAAACACGGAC ((.((((....)))).)), for which the Tm in data set [1] was 54.5 °C. In data set [2], the folding enthalpy is -42.5 kcal/mol.
Taken in the same sequence, the figures for GCTAGGGAAACCTAGC ((((((....)))))) were 58.4 °C and -36.9 kcal/mol.
Consider GTGATGGAAACATCAC ((((((....)))))), for which the Tm in data set [1] is 56.7 °C. In data set [2], the folding enthalpy is -41.8 kcal/mol.
As to GTAGTTGAAAAACTAC ((((((....)))))), in data set [1], the Tm was 48.9 °C. In addition, the folding enthalpy in data set [2] was -30.9 kcal/mol.
For GGGCATTCGAAAGAACCC (((..(((....)))))) the same measures were 29.5 °C and -14.2 kcal/mol.
Taken in the same sequence, the figures for GCGGTCGAAAGACATCGC ((((((....)))..))) were 49.1 °C and -20.7 kcal/mol.
Taken in the same sequence, the figures for GCATCCTCGAAAGAGTGC (((..(((....)))))) were 33.1 °C and -19.1 kcal/mol.
Turning to GCGCATGGAAACGTGCGC (((((.(....).))))), the Tm in data set [1] worked out at 66.6 °C. Besides, the folding enthalpy in data set [2] is -41 kcal/mol.
On to GGCTTGGGAAACTAGGCC (((.(.(....).).))), for which the Tm in data set [1] was 39.4 °C. In data set [2], the folding enthalpy was -28.4 kcal/mol.
Turning to CGGCATCGGAAACGACCG (((..(((....)))))), in data set [1], the Tm was 34.4 °C. In addition, in data set [2], the folding enthalpy is -16.6 kcal/mol.
For GCTTTGCGAAAGCTATGC ((.(.((....)).).)) the same measures were 45.6 °C and -12.6 kcal/mol.
Taken in the same sequence, the figures for GCGGAAGGAAACCTCCGC (((((.(....).))))) were 54.1 °C and -33.2 kcal/mol.
On to GCCTGGGGAAACCCAAGC ((.((((....)))).)), for which the Tm in data set [1] worked out at 42.7 °C. The folding enthalpy in data set [2] is -21.5 kcal/mol.
As for GATCCGTCTCCGGATC ((((((....)))))), the Tm in data set [1] was found to be 58.4 °C. Besides, the folding enthalpy in data set [2] was -39.8 kcal/mol.
Take GTAGACCCGAAAGGGTAC (((..(((....)))))): the Tm in data set [1] was found to be 32.3 °C. For the same sequence, in data set [2], the folding enthalpy is -9.26 kcal/mol.
In the case of GCCAAGCGAAAGCATTGC ((.(.((....)).).)), the Tm in data set [1] stood at 32.5 °C. Also, in data set [2], the folding enthalpy was -11.2 kcal/mol.
With GCCCTCGGAAACGAGGAC (.(((((....))))).), the Tm in data set [1] amounted to 50.3 °C. In addition, in data set [2], the folding enthalpy was -13.4 kcal/mol.
Taken in the same sequence, the figures for GATCCATACTGGATC ((((((...)))))) were 51.4 °C and -37.6 kcal/mol.
For GATCTGTATCCAGATC ((((((....)))))) the same measures were 47.4 °C and -40.3 kcal/mol.
Taken in the same sequence, the figures for GATCAAGTGCTTGATC ((((((....)))))) were 47.2 °C and -41.2 kcal/mol.
For GTTGGACGAAAGTCTAAC (((.(((....))).))), the Tm in data set [1] turned out to be 51.4 °C. Further, the folding enthalpy in data set [2] was -26.3 kcal/mol.
As for GTATTCGGAAACGAATGC (.(((((....))))).), in data set [1], the Tm came to 48.6 °C. The folding enthalpy in data set [2] is -29.1 kcal/mol.
For GCTCTTCGAAAGAATAGC (((.(((....))).))) the same measures were 38.5 °C and -30.7 kcal/mol.
As to GGCAGCGAAAGCTCAGCC ((((((....)))..))), the Tm in data set [1] was 51 °C. Moreover, the folding enthalpy in data set [2] is -18.4 kcal/mol.
Taken in the same sequence, the figures for GCAAAGGGAAACCTTTGC (((((((....))))))) were 64.1 °C and -45.1 kcal/mol.

The values above are taken from the array DNA melting data of Ke et al. (doi:10.1101/2024.01.08.574731).
